Compound activity from PubChem BioAssay.
C8 TRAIL sens: sensitizes caspase-8 expressing cells to TRAIL; hit rate 1% among 360,000; NB7+C8 cells + TRAIL, ATPlite viability luminescence; inhibition (viability loss, TRAIL sensitization), % at 10 µM;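 active = compounds causing at least 50% loss of cell viability in the single-dose screen, relative to plate controls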
HSP90 inh: inhibitors of HSP90 luciferase refolding in rabbit reticulocyte lysate; luciferase refolding luminescence, 3 h; inhibition, % at 5.6 µM; hit rate 0.91% among 290,000;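 active = inhibition above the screen-wide mean plus 3 SD, computed separately per campaign, cut at about 16% in these data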;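 also: 0% = DMSO wells and 100% = 60 µM geldanamycin wells; inhibitors lower the luminescence because luciferase stays unfolded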
FLuc act counter: affects firefly luciferase, flagging false hits in luciferase stimulation screens. P08659. ATPlite luciferase biochemical, luminescence, 10 min; 0 = ATP-free wells, 1 = DMSO control. activation factor at 10 µM. 200,000 tested, under 10 active. AID 1027;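 active = luciferase activation factor, scaled between plate controls, of at least 2 with compound at 10 µM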
Target sequence (P08659 whole entry, looked up): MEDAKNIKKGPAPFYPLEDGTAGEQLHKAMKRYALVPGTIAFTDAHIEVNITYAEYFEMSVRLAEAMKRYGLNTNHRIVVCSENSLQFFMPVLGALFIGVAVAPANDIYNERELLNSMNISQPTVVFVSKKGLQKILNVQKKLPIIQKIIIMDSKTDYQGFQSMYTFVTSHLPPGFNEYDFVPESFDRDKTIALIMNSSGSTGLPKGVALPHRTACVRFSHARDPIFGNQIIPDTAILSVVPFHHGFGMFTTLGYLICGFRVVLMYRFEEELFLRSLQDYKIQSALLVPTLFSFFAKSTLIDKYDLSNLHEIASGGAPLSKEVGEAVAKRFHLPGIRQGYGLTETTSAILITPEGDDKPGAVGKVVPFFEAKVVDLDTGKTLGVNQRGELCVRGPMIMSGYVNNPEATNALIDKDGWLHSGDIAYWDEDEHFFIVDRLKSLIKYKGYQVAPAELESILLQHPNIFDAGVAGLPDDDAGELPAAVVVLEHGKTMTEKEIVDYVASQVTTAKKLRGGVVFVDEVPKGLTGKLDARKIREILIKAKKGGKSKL
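Assay system: Luciferase/luciferin detection reagent, cell-free biochemical luciferase assay / Read-out: luciferase activation / Benchmarks: No-ATP low control, compound-free enzyme-plus-ATP high control / Medium: PBS buffer for ATP / Detection: luminescence measurement of luciferase light output / Schedule: 10 min at ambient temperature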
FLuc inh counter: Photinus pyralis luciferase inhibition counter-screen | AID 1006 | hit rate 1.5% among 200,000 | ATPLite firefly luciferase biochemical luminescence, 10 min | inhibition, % at 10 µM;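 active = inhibition above about 50% when tested at 10 µM, limit read from the data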
STAT3 blocker: STAT3 signaling inhibition; U3A cells, IL-6 STAT3-luciferase reporter, luminescence; host cell line lacks STAT1; hit rate 0.89% among 190,000; inhibition, % at 5.5 µM;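 active = inhibition above the mean inhibition across all screened compounds plus 3 SD, cut at about 44% in these data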;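 also: 0% = DMSO only wells and 100% = 100 µM nifuroxazide control wells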
PPC-1+TRAIL kill: PPC-1 cancer cell killing with TRAIL present; PPC-1 cells + TRAIL, ATPLite viability luminescence; cell killing (% activity), % at 4 µM or 5 µM; hit rate 0.41% among 220,000; AID 1443;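 active = cell killing above 50% in the first pass at 4 µM, then a duplicate retest at 5 µM averaging 50% or more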;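 also: plate controls were cells with TRAIL plus DMSO for no effect and medium-only wells lacking cells for full effect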
PPC-1 tox: kills PPC-1 cells; shares compounds with PPC-1+TRAIL kill; hit rate 50% among 1,200; cytotoxicity, % at 5 µM; PPC-1 viability, ATPlite luminescence, overnight;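 active = reconfirmed compounds whose average cytotoxicity reaches 50% or more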;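 also: 0% = DMSO-treated cells and 100% = wells holding medium but no cells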
Numbers without * were called inactive; . = not tested or not shown. A selection: hits, their analogues and other compounds. The true share with any hit is near 2.2%.

SMILES	C8 TRAIL sens	HSP90 inh	FLuc act counter	FLuc inh counter	STAT3 blocker	PPC-1+TRAIL kill	PPC-1 tox
c1ccc(-c2noc(-c3ccno3)n2)nc1	5	-2	.	.	.	15	.
Cc1ccsc1/C=C(\C#N)C(=O)NC1CCS(=O)(=O)C1 (stereo unspecified)	-9	-4	1	-2	9	8	.
CC(c1ccco1)N(C(=O)COc1ccc(Cl)cc1Cl)c1ccccn1 (stereo unspecified)	57*	42*	0.7	33	23	14	4
Cc1ccc(S(=O)(=O)CCC(=O)OCC(=O)Nc2cc(S(=O)(=O)N3CCOCC3)ccc2C)cc1	-14	.	.	.	.	.	.
COc1ccccc1C1CCN(Cc2ccc(C)cc2)CC1	0	-3	.	.	.	.	.
COc1cc(-c2nnc(COC(=O)c3nn(CC(C)C)c(=O)c4ccccc34)o2)cc(OC)c1OC	-2	.	.	.	.	.	.
Cc1ccc2nc(NC(=O)CN3C(=O)C4CC=CCC4C3=O)sc2c1 (stereo unspecified)	3	-2	0.8	22	18	9	21
O=C1C(c2cc(=O)c3ccccc3[nH]2)=C(O)c2ccccc21	70*	1	0.1	89*	8	56*	53*
O=C(Nc1nccs1)c1ccc(-c2ccc(Cl)cc2)o1	81*	-1	0.1	85*	16	60*	61*
C(=N\Nc1nc2ccccc2[nH]1)/c1cccc2cccnc12	19	4	.	.	.	53*	52*
N#Cc1c(NC(=O)c2ccccc2Cl)n(Cc2ccccc2)c2nc3ccccc3nc12	14	6	1.1	-10	1	5	.
CCN(C(=O)c1ccco1)c1nnc(-c2ccc(OC)cc2)s1	69*	4	0.1	85*	29	68*	70*
CCOc1ccc(Nc2nc(N)nc(CCl)n2)cc1	92*	10	.	.	.	95*	93*
COCCCN=C1NN=C(c2cc(C)n(-c3ccccc3)c2C)CS1	0	-5	0.8	18	-13	20	.
O=C(Nc1nccs1)c1cnccn1	-2	0	1.1	-5	8	8	8
N#Cc1c(SCC(=O)N2CCCCC2)nsc1SCC(=O)N1CCCCC1	6	1	1	-5	1	3	18
Cc1cc(Br)ccc1NC(=O)CN1C(=O)C2CC=CCC2C1=O (stereo unspecified)	3	.	.	.	.	.	.
CCOC(=O)N1CCN(c2c(NCCCN3CCCCCC3)c(=O)c2=O)CC1	5	-2	1.1	-9	-4	8	.
S=C(Nc1ccc2c(c1)OCO2)N1CCN(Cc2ccco2)CC1	60*	-1	0.1	92*	15	53*	56*
Cc1ccccc1NC(=O)Cc1cn(C)c2ccccc12	6	1	1	0	9	4	-9
NC(=O)Nc1ccc(C(=O)OCC(=O)N(Cc2ccccc2)C2CCS(=O)(=O)C2)cc1 (stereo unspecified)	14	1	1	-2	-2	-3	0
O=C(/C=C/c1ccccc1)c1c[nH]c2ccccc12	58*	0	.	.	.	61*	66*
CN=c1scc(C)n1/N=C/c1ccc(O)cc1O	67*	8	0.2	81*	61*	71*	71*
O=C1C(Cl)=C(Nc2ccc3cn[nH]c3c2)C(=O)c2ccccc21	72*	7	.	.	.	76*	69*
Cn1cccc1-c1nc2ccc(NC(=O)c3ccco3)cc2[nH]1	21	-3	0.9	10	28	18	.
SMILES	C8 TRAIL sens	HSP90 inh	FLuc act counter	FLuc inh counter	STAT3 blocker	PPC-1+TRAIL kill	PPC-1 tox
CCOc1ccc(NC(=O)c2ccc(N)cc2)cc1	46	-7	0.3	71*	2	21	22
Cc1ccccc1NC(=O)CSc1ccc(-c2ccc(-n3cccn3)cc2)nn1	35	.	.	.	.	.	.
COc1ccc(CNC(=O)c2c(C)oc3c2C(=O)c2ccccc2C3=O)cc1	94*	3	1.1	-10	-2	59*	57*
O=[N+]([O-])c1cccc(S(=O)(=O)Nc2ccc3cn[nH]c3c2)c1	-16	.	.	.	.	.	.
C=CCNC(=S)N/N=C(\C)c1ccccn1	-7	8	1	-1	-6	33	41
CC1CCCC(C)N1C(=O)c1cc2ncc(CCCl)cn2n1 (stereo unspecified)	-1	-3	1	-3	10	20	.
CCc1ccc(C2CC3C(CN2S(=O)(=O)c2ccc(C)cc2)C(=O)CC(c2ccc(CC)cc2)N3S(=O)(=O)c2ccc(C)cc2)cc1 (stereo unspecified)	4	.	.	.	.	.	.
COc1ccc(-c2cc3c(nn2)-c2ccccc2C3=O)cc1	87*	0	0.1	94*	92*	89*	89*
COc1cccc2sc(Nc3nnc(-c4ccc(F)cc4)o3)nc12	10	-1	0.7	28	-60	-15	.
COC(=O)C1C(=O)c2c([nH]c(C(=O)OCCOC(C)C)c2C)CC1C (stereo unspecified)	.	8	0.7	30	-4	-9	-2
CCOc1ccc(NC(=O)/C=C/c2ccccc2)c([N+](=O)[O-])c1	-4	0	1	0	-13	2	.
O=C(Nc1nonc1NC(=O)C1CCCCC1)C1CCCCC1	-3	2	1	-5	-5	1	3
CCOC(=O)c1c(C)nc2c(c(SC)nn2-c2ccccc2)c1N	6	2	1	-1	14	10	.
CCOc1ccc(S(=O)(=O)Nc2cc(SCC(=O)O)c(O)c3ccccc23)cc1	35	4	.	.	.	.	.
O=C(O)c1ccc(N/N=C/c2cc3cc4c(cc3nc2Cl)OCCO4)cc1	93*	12	.	.	.	88*	91*
COc1ccc2[nH]c(C(=O)Nc3ccc(C)c(F)c3)cc2c1	33	-1	.	.	.	18	.
CCOc1ccc(CCNC(=O)CSc2ncn[nH]2)cc1OCC	-1	-1	.	.	.	.	.
CCOC(=O)c1cccc(NC(=O)c2cccs2)c1	8	2	1	0	16	12	.
COc1ccc(C2NC(=O)NC(C)=C2[N+](=O)[O-])cc1 (stereo unspecified)	-11	-3	.	.	.	.	.
CCC(CNc1cc(OC)cc2cccnc12)NC1CCCCC1 (stereo unspecified)	26	29*	.	.	.	-3	-16
O=C(Nc1ncccc1O)c1ccc2c(c1)OCO2	24	.	.	.	.	.	.
O=C(Nc1ccccc1)c1ccc(-c2ccccc2Cl)o1	10	-1	0.8	18	-2	13	.
CCOC(=O)Cn1ccc(NC(=O)COc2ccc(F)cc2F)n1	-1	-7	.	.	.	.	.
CC(=O)Nc1ccc(SCC(=O)c2cc(C)n(Cc3cccs3)c2C)cc1	39	3	1	1	95*	39	39
CC(=O)N/N=C/c1c(C)[nH]n(-c2ccccc2)c1=O	-2	1	1	4	-2	-2	.
CCN1C(=O)CC(Sc2ccccc2N)C1=O (stereo unspecified)	2	0	1	-2	-2	12	8
